Test results taken from ChEMBL document CHEMBL1250429, “Studies on the anti-hepatitis C virus activity of newly synthesized tropolone derivatives: identification of NS3 helicase inhibitors that specifically inhibit subgenomic HCV replication” (Bioorg Med Chem, 2010).

Experiments:
[1] = Cytotoxicity against human HuH7 cells; type: cell-based, Huh-7
Outline: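 Replicon-bearing Huh-7 cells were grown with compound at 1 μM to 1 mM at a constant final 1% solvent. CC50 = concentration inhibiting cell growth by 50%. Mean of at least three independent experiments ± SD.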

[2] = Selectivity index, ratio of CC50 for human HuH7 cells to EC50 for; set-up: species or system Huh-7
Outline: (§1)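 Huh-7 cells carrying a stably replicating subgenomic HCV replicon were grown with compound at 1 μM to 1 mM, final solvent 1%; solvent-only cells served as control. Remaining replication read as luminescence. EC50 = concentration reducing luminescence by 50%; SI = CC50/EC50. Mean of at least three independent experiments ± SD.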

Hepatitis C virus [3] = experiment: Antiviral activity against HCV Con 1 by subgenomic replicon assay; type: functional, organism-based, Hepacivirus hominis; settings: Con1; outline: as §1
[4] = Inhibition of HCV NS3 helicase; set-up: species or system Hepacivirus hominis
Outline: (§2)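 Fluorescence unwinding assay with purified NS3 helicase domains. Genotype 1a was expressed in baculovirus-infected insect cells; genotypes 1b and 3a were cloned from patient blood by RT-PCR, purity 95% by SDS–PAGE. Reactions used 10 nM dsDNA substrate, 20 nM enzyme and 125 nM capture strand. Inhibitor (1–300 μM) was preincubated with enzyme and substrate 15 min at room temperature without ATP. Reactions were started with 1.5 mM ATP and run 60 min at 30 °C, read every 2 min. Activity = initial velocity; inhibition relative to no-inhibitor control. Mean of at least three experiments ± SD.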

[5] = Inhibition of HCV genotype 1a NS3 helicase; set-up: species or system Hepatitis C virus subtype 1a; outline: as §2
Hepatitis C virus [6] = experiment: Inhibition of HCV genotype 1B NS3 helicase; set-up: species or system Hepatitis C virus subtype 1b; outline: as §2
[7] = Inhibition of HCV genotype 3a NS3 helicase; set-up: species or system Hepatitis C virus subtype 3a; outline: as §2

With `NC(=O)c1ncn([C@@H]2O[C@H](CO)[C@@H](O)[C@H]2O)n1` [RIBAVIRIN] the CC50 [1] was 178 µM, the “Ratio CC50/EC50” value [2] was 1.5 and the EC50 (Hepatitis C virus [3]) was 120 µM.

In the case of `O=c1c(Cl)cccc(Cl)c1O`, the CC50 [1] is reported as 254 µM, the “Ratio CC50/EC50” value [2] is reported as 0.8 and the EC50 (Hepatitis C virus [3]) is reported as 334 µM. For the same molecule, the IC50 [4] was > 150 µM.

In the case of `CN1CCN(Cc2cc(CN3CCN(C)CC3)c(O)c(=O)c(CN3CCN(C)CC3)c2)CC1`, the CC50 [1] is reported as > 1000 µM, the “Ratio CC50/EC50” value [2] is reported as >21.3 and the IC50 [5] is reported as 3.4 µM. For the same molecule, the EC50 (Hepatitis C virus [3]) was 46.9 µM, the IC50 [4] was 3.4 µM and the IC50 (Hepatitis C virus [6]) was 3.5 µM. For the same molecule, the IC50 [7] was 4.5 µM.

With `O=c1c(Br)cccc(Br)c1O` the CC50 [1] was 92.7 µM, the “Ratio CC50/EC50” value [2] was 1 and the EC50 (Hepatitis C virus [3]) was 89.8 µM. The IC50 [4] was > 150 µM.

For `O=c1c(CN2CCCCC2)cc(CN2CCCCC2)cc(CN2CCCCC2)c1O`, the CC50 [1] was > 500 µM, the “Ratio CC50/EC50” value [2] was >3.6 and the EC50 (Hepatitis C virus [3]) was 137 µM. For the same molecule, the IC50 [4] was 26.5 µM.

For `O=c1c(CN2CCC(N3CCCC3)CC2)cc(CN2CCC(N3CCCC3)CC2)cc(CN2CCC(N3CCCC3)CC2)c1O`, the CC50 [1] was > 200 µM, the EC50 (Hepatitis C virus [3]) was > 200 µM and the IC50 [4] was 7 µM.

For `O=c1c(CN2CCCC2)cc(CN2CCCC2)cc(CN2CCCC2)c1O`, the CC50 [1] was > 500 µM, the EC50 (Hepatitis C virus [3]) was > 500 µM and the IC50 [4] was 184 µM.

With `O=c1c(CN2CCC(O)CC2)cc(CN2CCC(O)CC2)cc(CN2CCC(O)CC2)c1O` the CC50 [1] was > 250 µM, the EC50 (Hepatitis C virus [3]) was > 250 µM and the IC50 [4] was 22.7 µM.

For `CC1CCN(Cc2cc(CN3CCC(C)CC3)c(O)c(=O)c(CN3CCC(C)CC3)c2)CC1`, the CC50 [1] was 556 µM, the “Ratio CC50/EC50” value [2] was 17.4 and the EC50 (Hepatitis C virus [3]) was 32 µM. The IC50 [4] was 10.5 µM.

In the case of `[N-]=[N+]=N[C@]1(CO)O[C@@H](n2ccc(N)nc2=O)[C@H](O)[C@@H]1O` [4'-AZIDOCYTIDINE], the CC50 [1] is reported as > 100 µM and the EC50 (Hepatitis C virus [3]) is reported as 10.5 µM.

In the case of `O=c1ccccc(Br)c1O`, the CC50 [1] is reported as 85.2 µM, the “Ratio CC50/EC50” value [2] is reported as 0.7 and the EC50 (Hepatitis C virus [3]) is reported as 121 µM. The IC50 [4] was > 150 µM.

With `CC1CCCN(Cc2cc(CN3CCCC(C)C3)c(O)c(=O)c(CN3CCCC(C)C3)c2)C1` (centres undefined) the CC50 [1] was 348 µM, the “Ratio CC50/EC50” value [2] was 9.8 and the EC50 (Hepatitis C virus [3]) was 35.6 µM. It also gave an IC50 [4] of 17.8 µM.

For `O=c1c(Br)cc(CN2CCOCC2)cc(Br)c1O`, the CC50 [1] was 227 µM, the “Ratio CC50/EC50” value [2] was 1.3 and the EC50 (Hepatitis C virus [3]) was 176 µM. It also gave an IC50 [4] of 17.6 µM.
